Broadly, the ΔTm is the shift of the melting midpoint relative to a reference. For orientation: inhibition means how much of the control response was suppressed. Usually IC50 stands for the point on the concentration scale where inhibition reaches its midpoint. A higher IC50 goes with lower potency.

A short description of data set [1]: Stabilization of 5'-FAM/3'-TAMRA labeled c-Myc Pu22 G-quadruplex DNA (unknown origin) assessed as change in melting temperature at 2 uM by FRET assay. In outline: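 FRET melting of FAM/TAMRA-labelled FPu22T (0.2 μM) in 10 mM Tris-HCl pH 7.4 with 2 mM KCl, ligand 2 μM, in a real-time PCR machine. Excitation 470 nm, emission 530 nm, read every 1 °C from 37 to 99 °C after 30 s hold at each step; ΔTm versus probe alone.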

A short description of data set [2]: Stabilization of c-Myc Pu27 G-quadruplex DNA (unknown origin) assessed as induction of parallel G-quadruplex formation in presence of K+ ions by CD spectroscopic analysis. In outline: (§1)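 CD spectra: Pu27 at 5 μM in 10 mM Tris-HCl pH 7.4 without or with 100 mM KCl, annealed 95 °C 5 min, slow-cooled, kept at 4 °C overnight, with ligand. Scanned 230–400 in a 4 mm quartz cuvette, 1 nm bandwidth and step, 0.5 s/point; buffer baseline subtracted.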

A short description of data set [3]: Stabilization of c-Myc Pu27 G-quadruplex DNA (unknown origin) assessed as induction of parallel G-quadruplex formation in absence of K+ ions by CD spectroscopic analysis. A digest of the protocol: as §1
Data set [4] in a line: Inhibition of NM23-H2 binding to 5'-FAM labeled c-Myc Pu27 G-quadruplex DNA (unknown origin) at 10 uM preincubated for 1 hr followed by NM23-H2 addition by electrophoretic mobility shift assay relative to control. A digest of the protocol: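 Annealed labeled Pu27 (1.5 μM) preincubated 1 h at 25 °C with 10 μM ligand or 5% DMSO. Recombinant His-tagged NM23-H2 (0.5 μM, E. coli BL21, nickel-purified) then added for 1 h at 37 °C. Complexes resolved on 5% native polyacrylamide gel in 0.5× TBE at 4 °C. Inhibition taken as loss of complex band intensity versus no-compound band set at 100%. Run three times.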
(Mobility shift assays separate free from complexed probe on a gel.)

Data set [5] deals with Raji. Description: Antiproliferative activity against human Raji cells after 48 hrs by MTT assay. The format is functional, cell-based. A digest of the protocol:
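RAJI cells were seeded at 5 × 10^3 cells per well and treated for 48 h, with a DMSO-matched control. MTT at 0.5 mg/mL was added for 4 h at 37 °C, followed by overnight lysis at 37 °C and absorbance at 570 nm. Each assay was done in triplicate. IC50 came from the dose-dependent percentage survival versus the control.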

The nature of data set [6]: Inhibition of NM23-H2 binding to 5'-biotin labeled c-Myc Pu27 G-quadruplex DNA (unknown origin) […] by ELISA. A digest of the protocol: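 Biotin-Pu27 at 100 nM in 10 mM Tris-HCl pH 7.4 with 100 mM KCl was annealed and captured on streptavidin plates. Compound (serial halving from 50 μM in 3% BSA blocking buffer) was preincubated with 250 nM NM23-H2 for 1 h at 25 °C, then added to the DNA at 4 °C overnight. Bound protein was detected with anti-NM23-H2, an HRP secondary and TMB, read at A450; three replicates, DMSO control.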

The species named for data set [7] is Homo sapiens. The data set can be described thus: Effect on c-Myc DNA translocated chromosome product in human Raji cells assessed as decrease in amplification of exon-2 after 12 hrs by RT-PCR method. The format is cell-based. In outline:
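RAJI cells, which retain NHE III1, and CA46 cells, which lack NHE III1 and the P1/P2 promoters, were exposed to graded compound concentrations for 12 h. Total RNA (2 μg) was reverse-transcribed with oligo dT18 and M-MLV. c-MYC exons 1 and 2, NM23-H2 and β-actin were amplified by real-time PCR against untreated cells. Three repeats were done; two-tailed unpaired t-test.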

Another data set has as its system CCRF-CEM. Description: Antiproliferative activity against human CCRF-CEM cells after 12 hrs by MTT assay. The format is functional, cell-based. In outline: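 RAJI, CCRF-CEM and U266B1 cells were seeded at 5 × 10^3 cells per well and exposed to compound for 12 h, with a DMSO vehicle control. MTT at 0.5 mg/mL was added for 4 h at 37 °C, then lysis solution overnight at 37 °C, and A570 was read. Assays were run in triplicate. IC50 was taken from the percentage survival relative to the negative control.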
A general note: Tetrazolium assays rely on reduction of a dye to a coloured formazan, in cell work by metabolically active cells.

For data set [8], the species on record is Homo sapiens. Description: Stabilization of c-Myc G-quadruplex DNA in human CCRF-CEM cells assessed as downregulation of c-Myc mRNA level at 2 uM after 12 hrs by RT-PCR method relative to control. The format is cell-based. A digest of the protocol: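 RAJI, CCRF-CEM and U266B1 grown in RPMI 1640 with 10% fetal calf serum at 37 °C, plated at 1 × 10^6 cells/well overnight, then treated 12 h with 4, 2, 1 or 0.5 μM (DMSO control). RNA (2 μg) reverse-transcribed with oligo dT18/M-MLV; c-MYC, NM23-H2 and β-actin amplified by real-time PCR, checked on 1.5% agarose.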

Data set [9] is described as follows: Drug uptake in human Raji cells at 1 uM after 12 to 48 hrs. The format is ADME, cell-based.
In data set [10] the test system is Raji. Description: Cell cycle arrest in human Raji cells assessed as accumulation at S phase after 12 hrs by propidium iodide staining based flow cytometry (reference value: 32.2%). The format is functional. For orientation: A flow cytometer gives signals particle by particle.
For data set [11], the system named is Raji. The data set can be described thus: Cell cycle arrest in human Raji cells assessed as accumulation at G2/M phase after 12 hrs by propidium iodide staining based flow cytometry (reference value: 24.4%). The format is functional.
Data set [12] deals with Raji. Description: Induction of apoptosis in human Raji cells assessed as early apoptotic cells at 0.5 uM after 12 hrs by Annexin V-FITC/propidium iodide staining based flow cytometry (reference value: 2.3%). The format is functional. A digest of the protocol: (§2)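 RAJI cells exposed to compound or control medium for 12 or 48 h were washed in PBS and resuspended in binding buffer. They were stained with FITC annexin V and PI for 15 min in the dark, and fluorescence was measured by flow cytometry.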

The subject of data set [13] is Raji. Description: Induction of apoptosis in human Raji cells assessed as necrotic cells at 1 uM after 12 hrs by Annexin V-FITC/propidium iodide staining based flow cytometry relative to control. The format is functional. In outline: as §2
The test system of data set [14] is Raji. The data set can be described thus: Induction of apoptosis in human Raji cells assessed as late apoptotic cells at 0.5 uM after 48 hrs by Annexin V-FITC/propidium iodide staining based flow cytometry (reference value: 0.1%). The format is functional. In outline:
as §2

Data set [15] relates to Raji. The data set can be described thus: Induction of apoptosis in human Raji cells assessed as downregulation of Cyclin D1 expression after 12 hrs by Western blot method. The format is functional, cell-based. In outline:
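After compound exposure (12 h for cell-cycle and apoptosis markers), RAJI cells were lysed in 1% NP-40 buffer. Protein at 50 μg per lane was run on 3–12% SDS-PAGE and transferred to nitrocellulose. Blots were probed with primary antibodies (GAPDH as loading reference) and detected with an HRP secondary and enhanced chemiluminescence.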

Data set [16] has as its system Raji. The data set can be described thus: Antitumor activity against human Raji cells xenografted in NOD/SCID nude mouse assessed as reduction in tumor weight at 15 to 30 mg/kg, ip administered once daily for 2 weeks relative to control. The format is functional, organism-based. A digest of the protocol: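 NOD/SCID mice were implanted subcutaneously in the underarm with RAJI cells (5 × 10^6 per 100 μL of RPMI 1640 with 10% serum). Tumours reached […] after 1 week, and mice were then randomised. […] Tumour volume was recorded daily and tumour weight at the end.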

Active and inactive are the calls of the source. The calls are words filed in the database; no cut-off is given here.

Consider `CN(C)CCCNc1c2ccccc2nc2c1oc1ccc(OCC3CCN(C)CC3)cc12`, for which the ΔTm in data set [1] is 26.6 °C. The Activity result in data set [2] was “Dose-dependent effect”; in the data set filed under Homo sapiens [7] it was “Dose-dependent effect”; in the data set filed under Homo sapiens [8], below 20%; in the data set on Raji [10], 5.5%; in the data set on Raji [11], 29.3%; with Raji [12], 4.6%. Also, the Activity was 0% with Raji [13], 0.7% with Raji [14] and “Dose-dependent effect” in the data set with Raji [15]. In addition, the outcome (in data set [3]; with Raji [16]) was Active. For the same molecule, the inhibition in data set [4] was above 80%; in data set [6], “Dose-dependent effect”. Moreover, the IC50 in the data set on Raji [5] was determined as 4.7 µM; in the data set on CCRF-CEM it was 18.1 µM. The Drug uptake result in data set [9] is given as “Not Active”.
